# Experimental data taken from ChEMBL document CHEMBL1137696, “Preparation and in vitro evaluation of benzylsulfanyl benzoxazole derivatives as potential antituberculosis agents” (2009).
# Tests used:
# Type in all cases: functional
# Mycobacterium kansasii [1] = test: Antimycobacterial activity against Mycobacterium kansasii 6509/96 after 21 days by micromethod; conditions: 6509/96, 504 h
# Procedure, shortened: (§1)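 Micromethod MIC in Šula semisynthetic medium, with compounds added as DMSO solutions at 1000, 500, 250, 125, 62, 32, 16, 8, 4 and 2 µmol/L. Cultures were incubated at 37 °C, and M. kansasii was read at 7, 14 and 21 days. MIC is the lowest concentration at which mycobacterial growth was inhibited. INH served as standard. Strain 6509/96 was a clinical isolate.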
# [2] = test system: Mycobacterium tuberculosis; test: Antimycobacterial activity against Mycobacterium tuberculosis CNCTC My 331/88 after 14 days by micromethod; conditions: CNCTC My 331/88, 336 h
# Procedure, shortened: (§2)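 MIC by micromethod in Šula semisynthetic medium. Compounds added as DMSO solutions at 1000, 500, 250, 125, 62, 32, 16, 8, 4 and 2 µmol/L. Incubated at 37 °C and read at 14 and 21 days. MIC taken as the lowest concentration that inhibited mycobacterial growth, expressed in µmol/L. INH run as standard. Strains from CNCTC.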
# Mycobacterium kansasii [3] = test: Antimycobacterial activity against Mycobacterium kansasii CNCTC My 235/80 after 7 days by micromethod; conditions: CNCTC My 235/80, 168 h; procedure, shortened: as §1
# Mycobacterium kansasii [4] = test: Antimycobacterial activity against Mycobacterium kansasii 6509/96 after 14 days by micromethod; conditions: 6509/96, 336 h; procedure, shortened: as §1
# Mycobacterium avium [5] = test: Antimycobacterial activity against Mycobacterium avium CNCTC My 330/88 after 14 days by micromethod; conditions: CNCTC My 330/88, 336 h; procedure, shortened: as §2
# Mycobacterium kansasii [6] = test: Antimycobacterial activity against Mycobacterium kansasii 6509/96 after 7 days by micromethod; conditions: 6509/96, 168 h; procedure, shortened: as §1
# [7] = test system: Mycobacterium tuberculosis; test: Antimycobacterial activity against Mycobacterium tuberculosis CNCTC My 331/88 after 21 days by micromethod; conditions: CNCTC My 331/88, 504 h; procedure, shortened: as §2
# Mycobacterium avium [8] = test: Antimycobacterial activity against Mycobacterium avium CNCTC My 330/88 after 21 days by micromethod; conditions: CNCTC My 330/88, 504 h; procedure, shortened: as §2
# Mycobacterium kansasii [9] = test: Antimycobacterial activity against Mycobacterium kansasii CNCTC My 235/80 after 14 days by micromethod; conditions: CNCTC My 235/80, 336 h; procedure, shortened: as §1
# Mycobacterium kansasii [10] = test: Antimycobacterial activity against Mycobacterium kansasii CNCTC My 235/80 after 21 days by micromethod; conditions: CNCTC My 235/80, 504 h; procedure, shortened: as §1
# L929 = test: Growth inhibition of mouse L929 cells
# Procedure, shortened: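 Antiproliferative assay on adherent L-929 monolayers exposed to 10 concentrations of compound. Cells were fixed with glutaraldehyde, stained with 0.05% methylene blue for 15 min, washed, and the dye eluted with 0.33 N HCl. OD was read at 630 nm, and GI50 is the concentration giving 50% growth inhibition.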
# HeLa = test: Cytotoxicity against human HeLa cells
# Procedure, shortened: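 Adherent HeLa monolayers were incubated with 10 concentrations of compound, then glutaraldehyde-fixed and stained with 0.05% methylene blue for 15 min. After gentle washing, the stain was eluted with 0.33 N HCl and absorbance read at 630 nm. CC50 is the concentration causing 50% cytotoxic (lytic) effect.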
# K562 = test: Growth inhibition of human K562 cells
# Procedure, shortened: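 K-562 suspension cultures in microplates were exposed to 10 concentrations of compound. Each well was diluted 1:50 in CASYTON and counted with a CASY 1 electronic cell analyzer (150 µm aperture), using the mean of three successive 0.4 mL counts. GI50 is the point where the concentration-response curve of cell counts/mL relative to control crosses the 50% line.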
SMILES,MIC (Mycobacterium kansasii [1]) [µM],MIC [2] [µM],MIC (Mycobacterium kansasii [3]) [µM],MIC (Mycobacterium kansasii [4]) [µM],MIC (Mycobacterium avium [5]) [µM],MIC (Mycobacterium kansasii [6]) [µM],MIC [7] [µM],MIC (Mycobacterium avium [8]) [µM],MIC (Mycobacterium kansasii [9]) [µM],MIC (Mycobacterium kansasii [10]) [µM],GI50 (L929) [µg/mL],CC50 (HeLa) [µg/mL],GI50 (K562) [µg/mL]
NNC(=O)c1ccncc1 [ISONIAZID],4,0.5,> 250,2,> 250,2,1,> 250,> 250,> 250,–,–,–
Fc1ccc(CSc2nc3ccccc3o2)cc1,125,250,32,62,62,62,500,62,62,125,–,–,–
Clc1ccc(CSc2nc3ccccc3o2)cc1Cl,125,> 125,32,62,62,62,> 250,62,62,125,–,–,–
Fc1ccccc1CSc1nc2ccccc2o1,62,125,32,32,62,32,250,62,32,62,–,–,–
Clc1ccccc1CSc1nc2ccccc2o1,125,> 250,32,62,125,62,> 250,125,32,62,–,–,–
Sc1nc2ccccc2o1,1000,500,500,500,250,250,500,500,1000,1000,–,–,–
N#Cc1ccc(CSc2nc3ccccc3o2)cc1,> 32,> 62,32,32,62,16,> 62,62,32,> 32,–,–,–
COc1cccc(CSc2nc3ccccc3o2)c1,62,125,32,32,32,32,250,32,32,62,–,–,–
Clc1cccc(CSc2nc3ccccc3o2)c1,62,62,32,32,32,32,125,32,32,62,–,–,–
Cc1cccc(CSc2nc3ccccc3o2)c1,250,250,125,125,62,125,500,125,125,500,–,–,–
NC(=S)c1cccc(CSc2nc3ccccc3o2)c1,32,8,8,32,62,8,16,62,32,32,17.3,21.6,5.5
c1ccc(CSc2nc3ccccc3o2)cc1,250,250,125,125,62,32,500,125,250,250,–,–,–
O=[N+]([O-])c1ccccc1CSc1nc2ccccc2o1,> 62,> 250,125,> 62,> 125,62,> 250,> 125,125,> 125,–,–,–
Fc1cccc(CSc2nc3ccccc3o2)c1,62,62,32,32,32,32,125,32,62,125,–,–,–
Brc1cccc(CSc2nc3ccccc3o2)c1,62,125,32,32,32,32,250,32,32,62,–,–,–
O=[N+]([O-])c1cccc(CSc2nc3ccccc3o2)c1,> 32,> 62,32,32,> 32,32,125,> 62,> 32,> 32,–,–,–
FC(F)(F)c1cc(CSc2nc3ccccc3o2)cc(C(F)(F)F)c1,62,62,62,32,> 125,32,125,> 125,62,125,–,–,–
O=[N+]([O-])c1ccc(CSc2nc3ccccc3o2)c([N+](=O)[O-])c1,8,8,4,8,> 16,4,8,> 32,4,4,> 50,45.1,10.4
Brc1ccc(CSc2nc3ccccc3o2)cc1,125,> 62,32,62,32,32,> 125,62,62,> 62,–,–,–
Fc1cccc(Cl)c1CSc1nc2ccccc2o1,62,62,32,32,62,32,125,62,32,62,–,–,–
Cc1ccc(CSc2nc3ccccc3o2)cc1,125,> 500,62,62,32,62,> 500,62,62,125,–,–,–
FC(F)(F)c1cccc(CSc2nc3ccccc3o2)c1,62,62,32,32,32,32,125,32,32,62,–,–,–
N#Cc1cccc(CSc2nc3ccccc3o2)c1,62,125,32,62,62,32,125,62,62,125,–,–,–
Fc1ccc(CSc2nc3ccccc3o2)cc1F,125,125,62,62,62,32,125,125,125,125,–,–,–
FC(F)(F)c1ccc(CSc2nc3ccccc3o2)cc1,62,125,32,32,62,16,125,62,62,125,–,–,–
O=[N+]([O-])c1cccc(F)c1CSc1nc2ccccc2o1,> 62,> 62,> 32,> 32,62,32,> 62,125,> 32,> 32,–,–,–
COc1ccc(CSc2nc3ccccc3o2)cc1,62,62,32,32,32,32,125,62,32,62,–,–,–
O=[N+]([O-])c1ccc(CSc2nc3ccccc3o2)cc1,> 32,> 62,32,32,> 32,32,> 125,> 62,32,> 62,–,–,–
